assay: Toxicity liver stage against HepG2, at 10uM; assay type: cell-based; set-up: test concentration 10 uM, cell line HepG2-A16-CD81EGFP; conditions: human, HepG2-A16-CD81EGFP cells; read-out: INHIBITION
Outline: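 Uninfected HepG2-A16-CD81EGFP cells, 3 × 10^3 per well, 1536-well, plated on prespotted compound at 10 μM final, parasite-free screening media added to match infected plates; puromycin 10 μM positive, DMSO 0.5% negative; run in parallel with 48 h PbLuc assay at 37 °C, 5% CO2; viability by CellTiter-Glo luminescence, normalized to controls.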

Row | SMILES | cytotoxicity at 10 µM [%]
1 | Fc1ccc2[nH]c([C@H]3CCN(C4CCOCC4)C3)nc2c1 | 1.9
2 | COc1ccc2c(c1)OC1(CCN(Cc3ccc(C)cc3)CC1)CC2=O | 7.6
3 | CC(=O)Nc1ccc(OCc2noc(C(=O)N3CCCC3)n2)cc1 | -12.3
4 | CC(C)CNC(=O)CNc1c(NCc2ccco2)c(=O)c1=O | -0.817
5 | CS(=O)(=O)N1CCN(C(=O)c2cnn3c2OCCC3)CC1 | -3.45
6 | Cc1cc(=O)n(CCNS(=O)(=O)c2ccccc2)cn1 | 3.33
7 | CN(C)CC1CSCCCN1S(=O)(=O)Cc1ccc(C(F)(F)F)cc1 (configuration not stated) | -5.36
8 | O=C(CC1CCCC1)N1CCN(c2ccc(-n3cncn3)nn2)CC1 | -11.9
9 | CC1c2ncc(COCC3CCOCC3)n2CCN1C(=O)c1ccoc1 (configuration not stated) | 7.01
10 | CC(C)N1CCN(C)C2(CCN(C(=O)c3ccnnc3)CC2)C1=O | 8.64
11 | CN1CC(=O)N(c2ccsc2)CC12CCN(Cc1nccn1C)C2 (configuration not stated) | -0.269
12 | COc1cccc2c1ccn2CC(=O)N1CCCC(C(=O)O)C1 (configuration not stated) | 6.28
13 | O=c1[nH]c2nc(N3CCOCC3)ncc2c(=O)n1-c1cccc(F)c1 | 9.32
14 | Cc1cnc2n(c1=O)C(CC(=O)NCc1cc(-c3cccs3)on1)CS2 (configuration not stated) | -1.51
15 | CS(=O)(=O)Nc1ccn(Cc2ccc(F)cc2Cl)n1 | 6.64
16 | CCN(CC)CCNS(=O)(=O)c1cccc(CSC)c1 | -7.99
17 | Cc1c(CN(C)C(=O)c2ccnn2C)cnn1C | -5.33
18 | CCc1nc(NCCCOC)c2c(n1)c(C)nn2C | 2.92
19 | Cc1nc2c(c(=O)[nH]1)CCN(Cc1ccc3c(c1)CCCN3C)C2 | -1.87
20 | Cc1nc(-c2ccnn2C)cc(C2CCCN(S(C)(=O)=O)C2)n1 (configuration not stated) | -0.66
21 | Cc1ncc(-c2ccccn2)c(CCNC(=O)C2CCCC2)n1 | 16.4
22 | Nc1ncc(CN2CCC(O)(c3ccccc3F)CC2)cn1 | 1
23 | Cc1cc2nccc(C3CCCN(C(=O)c4ccccc4F)C3)n2n1 (configuration not stated) | 13.6

Row | SMILES | cytotoxicity at 10 µM [%]
24 | CCc1n[nH]c(C(=O)NCCn2nccc2C)c1C | -7.28
25 | O=C(c1cc[nH]n1)N1CCCC1c1cnccn1 (configuration not stated) | -25.4
26 | O=S(=O)(c1ccccc1)N1CCCC(c2nccs2)C1 (configuration not stated) | -23.4
27 | COCC(=O)N1CCCCC1c1nccc(C)n1 (configuration not stated) | -14.6
28 | Cc1nc(C2CN(C)CCO2)cc(N2CCSCC2)n1 (configuration not stated) | -15.6
29 | COCCN1CCC(Cc2cncc(-c3ccc(C(=O)O)cc3)n2)CC1 | -27.6
30 | NC(=O)CN1CCC(NCc2cc(C(F)(F)F)ccc2Cl)CC1 | -3.01
31 | CC(NC1(CNS(C)(=O)=O)CCCC1)c1ccccc1 (configuration not stated) | 8.43
32 | O=C(Nc1ccc(N2CCCCC2)cn1)C1CCCN1C(=O)C1CC1 (configuration not stated) | -6.35
33 | O=C(CCC(F)(F)F)NCC1CCCS1 (configuration not stated) | -1.58
34 | Cc1cc(F)cc(S(=O)(=O)Nc2noc(C)n2)c1 | 3.11
35 | O=C(Nc1cccnc1)N(Cc1ccccc1)C1CC1 | 7.78
36 | Cc1noc(CCNC(=O)C2CSCN2C(=O)C2CCCC2)n1 (configuration not stated) | -45
37 | CN1CCCC(CNC(=O)CN(C)S(=O)(=O)c2cccnc2)C1 (configuration not stated) | 9.45
38 | Cc1nc(CN2CCN(S(=O)(=O)N3CCOCC3)CC2)oc1C | 0.373
39 | CCOC(=O)N(C)C1CCN(Cc2csc(C)n2)CC1 | -3.37
40 | O=C(NCC1(O)CCC1)NC(c1cc(F)ccc1F)C1CC1 (configuration not stated) | -4.81
41 | CN(CCCNC(=O)C1CCc2cn[nH]c2C1)c1ccc(F)cc1 (configuration not stated) | 14.2
42 | CCNc1cc2c(nn1)CCN(C(=O)C1COc3ccccc3O1)C2 (configuration not stated) | -6.34
43 | COC(C)Cc1nc(-c2cnn3c(C)cc(C)nc23)no1 (configuration not stated) | -8.11
44 | CN(CCCNC(=O)NCc1ccncc1)CC(F)(F)F | 1.85
45 | COCCC(=O)N(Cc1ccccn1)Cc1ccccc1C | 2.14
46 | CC(CS(C)(=O)=O)N(C(=O)CCc1ccc(Cl)s1)C1CC1 (configuration not stated) | 1.92

Row | SMILES | cytotoxicity at 10 µM [%]
47 | Cc1nc(N2CCC(CC(=O)N3CCCC3)CC2)c2cnn(C)c2n1 | 0.866
48 | CS(=O)(=O)c1ccc(NC(=O)CSc2ccc3c(c2)CCC3)cc1 | 5.73
49 | COCc1nc2n(n1)CCCC2Nc1nc(C)ns1 (configuration not stated) | -3.32
50 | CCc1nc(NS(=O)(=O)c2cc(C)ccc2Br)no1 | 4.66
51 | O=C(CN1CCCC1Cn1cccn1)NC1CCN(C2CC2)CC1 (configuration not stated) | 5.77
52 | CC(C)CN1CCN(C(=O)c2cccnc2-n2cncn2)CC1 | 1.53
53 | Cc1cc(CN2CCN(C(=O)Cc3ccccc3F)CC2)on1 | -4.02
54 | CCOc1ccc(CNCc2ccc(C(=O)NC)cc2)cc1OCC | -7.06
55 | Cc1noc(CS(=O)(=O)CC(=O)NC(C)c2ccccc2)n1 (configuration not stated) | 9.81
56 | CS(=O)(=O)CCCSCc1cc(F)cc(Br)c1 | 9.05
57 | Cc1ccoc1C(=O)NCCOc1ccc(C(F)(F)F)cn1 | -4.02
58 | CC(C)c1nc(C2CCCN2C(=O)CN(C)Cc2ccccc2)no1 (configuration not stated) | -4.86
59 | CNS(=O)(=O)c1ccc(CNC(=O)N(CC(C)C)C(C)C)cc1 | 4.5
60 | CC(C)NC(=O)CNC(C)c1c(F)cccc1Cl (configuration not stated) | 7.22
61 | COc1cncc(N2CCN(Cc3ccco3)CC2)n1 | 0.197
62 | CN(C(=O)CCN1CCCC1=O)c1cc(C#N)c2ccccc2n1 | 3.33
63 | CN(C)c1cc2c(nn1)CCN(C(=O)c1cc3ccccc3[nH]c1=O)C2 | 3.99
64 | Fc1cc(CNc2nncs2)ccc1Cl | -1.74
65 | CC(C)c1nc(C2CCCN2CCS(C)(=O)=O)no1 (configuration not stated) | 6.51
66 | OCc1ccc(N2CCN(c3ncccn3)CC2)c(F)c1 | -23.8
67 | CSc1ccc(OC(C)C(=O)Nc2cc[nH]n2)cc1 (configuration not stated) | 7.71
68 | CN1CCN(C(CNC(=O)CCn2cccn2)c2cccs2)CC1 (configuration not stated) | 24.4
69 | CN(C)C(=O)CN1CCO[C@H]2CN(Cc3ccoc3)C[C@H]21 | -108

Row | SMILES | cytotoxicity at 10 µM [%]
70 | Cc1nnc([C@@]23CCO[C@@H]2CCN(Cc2ccc4c(c2)OCO4)C3)o1 | -102
71 | CN(C)C(=O)C1CCC2(CCN(C(=O)Nc3ccc(F)cc3)CC2)O1 (configuration not stated) | -111
72 | Cc1nc(NCC2CC2)nc2c1COCC21CCN(C)C1 (configuration not stated) | -0.722
73 | CC(=O)N1CC[C@]2(O)CCN(Cc3nc(C)c[nH]3)C[C@@H]2C1 | -5.79
74 | c1ccc(-c2cc(NCCCC3CCOC3)n3nccc3n2)cc1 (configuration not stated) | -0.309
75 | CCn1ncnc1C(C)NC(=O)Cc1cc2c(cc1Cl)OCCO2 (configuration not stated) | -6.38
76 | O=C(c1ccnc(CC2COc3ccccc3C2)c1)N1CCCC1 (configuration not stated) | 1.7
77 | Cc1cccc(OC2CN(C(=O)C3CC(=O)N(C4CC4)C3)C2)c1 (configuration not stated) | -0.503
78 | CC(C)n1cnnc1CN(C)C(=O)c1ccccc1-n1cncn1 | -1.49
79 | Nc1nnc(CCNC(=O)c2cccc(C3CCCNC3)c2)s1 (configuration not stated) | 2.9
80 | Cn1ncc2c(N3CCCN4CCC[C@H]4C3)nc(C(C)(C)C)nc21 | -128
81 | COc1ccc(CN2CCC(CO)(Cc3ccc(Cl)cc3)CC2)c(O)c1 | -134
82 | Cc1sc2nc(CCN)nc(N3CCS(=O)(=O)CC3)c2c1C | -44.1
83 | CN(C)C(C(=O)NC1(CO)CCCC1)c1ccc(F)cc1 (configuration not stated) | -48.2
84 | COc1cccc(CC(=O)N2CCC(Cc3nnc(SC)n3C)CC2)c1 | -40.2
85 | Nc1nc2c(c(N3CCC(CCn4cccn4)CC3)n1)CCNCC2 | -4.17
86 | NC(=O)CN1CC2(CCC1=O)CCN(Cc1ccc(F)cc1Cl)CC2 | 3.59
87 | CCn1c(-c2ccccc2)nn(CC(=O)NCCc2c[nH]cn2)c1=O | -2.99
88 | O=C(CCN1CCNCC1)N1CCC2(CC1)c1ccccc1CC2O (configuration not stated) | -9.43
89 | CCc1cc(N(C)Cc2nonc2C)nc(N(C)C)n1 | -6.32
90 | CCCN1CCC(Cc2nn3c(C(C)C)nnc3s2)CC1 | -6.17
91 | O=C1CC[C@H]2CN(Cc3cccc(F)c3)CC[C@H]2N1CCc1c[nH]cn1 | -1.04
92 | O=C(Nc1ccc(F)cc1)N1CCC2(CCC(=O)N(C3CC3)C2)CC1 | 5.54

Row | SMILES | cytotoxicity at 10 µM [%]
93 | O=C(NCc1nc(-c2ncccn2)no1)c1ccc(C2CCCO2)s1 (configuration not stated) | 0.774
94 | COc1ccc(/C=C/CN2CCC3(C2)CN(C)C(=O)O3)cc1 (configuration not stated) | 0.313
95 | NC(=O)Cn1cc(NC(=O)N2CCC(c3ccccc3)CC2)cn1 | -7.69
96 | CCN(Cc1cccc2c1OCO2)C(=O)NCCOC | 1.45
97 | O=S(=O)(CCCNC1CCc2ncnn2C1)c1ccccc1 (configuration not stated) | 2.53
98 | CCc1n[nH]c(C2CN(C(=O)c3ccnc(C4CC4)n3)CCO2)n1 (configuration not stated) | 2.4
99 | CCn1cc(CN2CCCN(C(=O)c3ccc(C)o3)CC2)cn1 | -13.9
100 | CCc1nnc2n1CCN(C(=O)COCCc1ccccc1)C2 | -8.28
101 | O=C([C@H]1COC[C@H]2CN(C3CCCCC3)C[C@H]21)N1CCOCC1 | -110
102 | Cc1cccc(CN2CCC[C@@H]3CN(C(=O)c4ccco4)C[C@@H]32)n1 | -3.49
103 | Cc1ccc(N2CCC3(CC2)CC(OCC(C)C)C3)nn1 | -121
104 | CCOC1COC2(CCN(CC3CCOCC3)CC2)C1 (configuration not stated) | -97.6
105 | CS(=O)(=O)CC(=O)N1C[C@H]2CCC[C@@]2(COCc2ccncc2)C1 | -101
106 | Cc1nc(CN2CCC3(CC2)C(=O)N(C)CCN3C)cs1 | 4.37
107 | CC(C)Cc1nc(-c2ccnc(N3CCNCC3)n2)no1 | 2.04
108 | Cc1nc(CN2CCO[C@@H]3CC(COc4ccccn4)C[C@H]32)cs1 (some centres not stated) | 8.57
109 | COc1ccc(OCc2sc(C3(O)CCCNCC3)nc2C)cc1 (configuration not stated) | -3.66
110 | CCOC1CC2(CCN(C(=O)Cc3ccccn3)CC2)C1 | -90.9
111 | O=C(Cc1ccsc1)N1Cc2nc(CN3CCCCC3)oc2C1 | 7.19
112 | O=c1[nH]c2cn(-c3ccc(Br)cc3)c(=O)n2[nH]1 | -5.51

Reference: ChEMBL document CHEMBL4513216, “Probing the Open Global Health Chemical Diversity Library for Multistage-Active Starting Points for Next-Generation Antimalarials” (ACS Infect Dis, 2020)
